Measured values as given in PMC2913404 (Neurobiology of disease, 2010).
Positions of bridges follow the written chain, without caps; N, C: chain ends. Residues, ends and D or L forms follow the SMILES beside them. *: point of attachment. Biotin = O=C1N[C@H]2[C@H](CS[C@H]2CCCCC(=O)*)N1

Key:
[1] = tested on: Aβ1–42 peptide; test: Amyloid trapping assay, SDS-PAGE and Aβ1–40/42 immunoblot; type: biochemical; details: SDS-PAGE/immunoblot after mixing with Aβ1–42 (Fig 1G, 1H)
Summary of the method: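 Aβ1–42 (50 µM) incubated with equimolar test peptide (50 µM) or 1:500 immune serum for 5 h at 37°C. A subset of mixtures was boiled in SDS with reducing agent and run on 10–20% Tris-tricine gels, then transferred to nitrocellulose. Blots were blocked in TBST/5% milk and probed with rabbit anti-Aβ1–40/42 at 1:10,000 in TBST/2.5% milk.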

[2] = tested on: APPswePSEN1(A246E) mouse brain; test: Brain inflammation immunostaining; type: in vivo; details: young and old; for GFAP staining signal: with adjuvant (Fig 5C); for Iba1 staining signal: with adjuvant (Fig 5E); for reduction of CD68 immunostaining: significant (Fig 5D)
[3] = tested on: Aβ1–40/1–42 in APPswePSEN1(A246E) mouse brain; test: Aβ1–40/1–42 immunostaining of brain; type: in vivo; details: for Aβ1–40/42 immunostaining signal, % of control: young, with adjuvant
Summary of the method: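 After monthly s.c. streptavidin-peptide conjugate immunization with adjuvant, brains were collected after PBS exsanguination and bisected, then snap-frozen or fixed overnight in 2% paraformaldehyde. Some sagittal sections were pretreated with 90% formic acid for 4 min. Sections were blocked 2 h in 10% goat serum, given rabbit anti-Aβ1–40/42 overnight at 4°C, then Cy3 secondary for 1 h. Eight to twelve sections 80 µm apart were imaged at 10X with a fixed threshold.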

[4] = tested on: SDPM1 / SDPM2 peptide; test: Serum antibody titer to SDPM1/SDPM2 after immunization; type: in vivo, mouse; details: for antibody titers to SDPM1 and SDPM2: young (5 to 12 months), end of experiment (S2A); for SDPM1-specific antibody titer (SDPM1 minus SDPM2 titer): average, SEM, n=7–12 animals (Fig 2A)
[5] = tested on: Aβ amyloid (Aβ1–40 or Aβ1–42); test: Thioflavin T amyloid formation assay, Aβ form not distinguished; type: biochemical; details: peptide 50µM + Aβ1–40 or Aβ1–42 50µM, 37°C, n=3 (Fig 1C)
Summary of the method: (§1)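 Aβ1–40 or Aβ1–42 (50 µM) was mixed equimolar with peptide (50 µM) at 37°C until amyloid formation saturated: 5 days for Aβ1–40, 5 hours for Aβ1–42. Time courses set the read point. Thioflavin T was then added and read at 490 nm with excitation at 445 nm. Aβ alone served as positive control; peptide alone was read as background.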

[6] = tested on: Aβ1–40 peptide (amyloid aggregation); test: Thioflavin T amyloid formation assay, Aβ1–40; type: biochemical; details: Aβ1–40 50µM + peptide 50µM, 5 days, 37°C, n=3 (Fig 1C)
Summary of the method: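 Aβ1–40 (50 µM; stored frozen in DMSO) was mixed with equimolar test peptide (50 µM) and incubated 5 days at 37°C until amyloid formation saturated. Thioflavin T was then added, and signal was read at 490 nm with excitation at 445 nm.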

[7] = Self-aggregation of SDPM1 by Thioflavin T; type: physicochemical; details: SDPM1 added alone, over time
[8] = tested on: monovalent Aβ1–42 peptide; details: ref Kang et al., 2003; cited from earlier work
[9] = tested on: Aβ1–40 in APPswePSEN1(A246E) mouse brain; test: Aβ1–40 brain peptide level; type: in vivo; details: with adjuvant
Summary of the method: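 Transgenic mice received monthly subcutaneous injections of biotinylated test peptide (100 µg) conjugated overnight at 4°C to 25 µg streptavidin in TBS, emulsified 1:1 with adjuvant. TiterMax Gold was used first, then Freund's incomplete. Schedules ran 5–12 months (8 injections) or 12–18 months (7). Mock controls got TBS plus adjuvant. Brain Aβ1–40 ELISA was read at 450 nm against peptide standard curves and reported as µg/g wet brain weight.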

[10] = tested on: Aβ1–42 in APPswePSEN1(A246E) mouse brain; test: Aβ1–42 brain peptide level; type: in vivo; details: with adjuvant
[11] = tested on: Aβ1–42 peptide (amyloid aggregation); test: Thioflavin T amyloid formation assay, Aβ1–42; type: biochemical; details: Aβ1–42 50µM + peptide 50µM, 5 hours, 37°C, n=3 (Fig 1C)
Summary of the method: as §1

[12] = tested on: amyloid plaques in AD brain; details: ref Kang et al., 2003; cited from earlier work
[13] = tested on: low molecular weight Aβ amyloid from COS7 cells transfected with APPswe; test: Precipitation from APPswe-transfected COS7 lysates; type: binding, human; details: COS7 lysate 1mg; antibody 10µg or biotin-SDPM1 50µg (Fig 1I, S1A)
Summary of the method: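 COS7 cells grown in DMEM/10% FCS were transfected at 40% confluence with V5-tagged human APP695, wild type or Swedish. At 48 h cells were lysed in 1% NP40/0.1% SDS/deoxycholate/EDTA buffer with protease inhibitors, sonicated and cleared at 16000g. Lysate (1 mg) was incubated overnight at 4°C with antibody (10 µg) or biotinylated peptide (50 µg), the latter captured on streptavidin agarose. Precipitates were analysed by SDS-PAGE and Aβ immunoblot.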

[14] = tested on: APPswePSEN1(A246E) mice; test: Morris water maze; type: in vivo, mouse
[15] = tested on: Aβ amyloid; test: Serum antibody titer to Aβ amyloid after immunization; type: in vivo, mouse; details: for Aβ amyloid antibody titer: young, significant vs Mock (Fig 2C)
[16] = tested on: monovalent Aβ1–40 peptide; details: ref Kang et al., 2003; cited from earlier work
[17] = tested on: fibrillar Aβ amyloid plaques in APPswePSEN1(A246E) mouse brain; test: Amyloid plaque burden, number and area; type: in vivo
[18] = tested on: Aβ amyloid species in APPswePSEN1(A246E) cortex; test: Aβ/APP immunoblot of soluble cortex fraction; type: in vivo, mouse; details: immunoblot (Fig 3G)
[19] = old, in most instances (Fig 3D–F)
[20] = young, in all instances, n=7–12 animals (Fig 3A–C)
[21] = young, soluble and insoluble, cortex, hippocampus (Fig 3A, B)

DWGKGGRWRLWPGASGKTEA [SDPM2]
effect on high MW Aβ aggregate formation [1]: had no effect on Aβ amyloid formation in vitro | GFAP staining signal [2]: no significant changes | Iba1 staining signal [2]: no significant changes | Aβ staining levels vs mock-immunized ([3]; S2C): not significantly reduced, though it trended downward compared to mock-immunized animals | SDPM1-specific antibody titers ([4]; any condition (Fig 2A)): never showed SDPM1-specific antibody titers under any conditions | antibody titers to SDPM1 and SDPM2 ([4]; without adjuvant): 2 to 15 µg/mL | Thioflavin T signal decrease [5]: no significant decrease in Thioflavin T signal

CC(C)C[C@@H]1NC(=O)[C@H](CCCNC(=N)N)NC(=O)[C@H](Cc2c[nH]c3ccccc23)NC(=O)[C@H](CCCNC(=N)N)NC(=O)CNC(=O)CNC(=O)[C@H](CCCCN)NC(=O)CNC(=O)[C@H](Cc2c[nH]c3ccccc23)NC(=O)[C@H](CC(=O)O)NC(=O)[C@@H](NC(=O)[C@H](CCC(=O)O)NC(=O)[C@H](C)NC(=O)CCCC[C@@H]2SC[C@@H]3NC(=O)N[C@@H]32)CSSC[C@@H](C(=O)NCC(=O)N2CCC[C@H]2C(=O)O)NC(=O)[C@H](C)NC(=O)[C@H](CCC(=O)O)NC(=O)[C@H]([C@@H](C)O)NC(=O)[C@H](CCCCN)NC(=O)CNC(=O)[C@H](CO)NC(=O)[C@H](C)NC(=O)CNC(=O)[C@@H]2CCCN2C(=O)[C@H](Cc2c[nH]c3ccccc23)NC1=O [SDPM1] (Biotin-AECDWGKGGRWRLWPGASGKTEACGP-OH; disulfide 3-24; C-terminus assumed)
effect on high MW Aβ aggregate formation [1]: reduced formation of high molecular weight (MW) Aβ aggregates | size of trapped Aβ forms (trimers and tetramers) [1]: 12–16 kDa | inhibition of amyloid aggregation [6]: over 60% | Thioflavin T signal of peptide alone (amyloid self-formation) [7]: did not lead to development of increased Thioflavin T signal over time | binding to monovalent Aβ1–42 peptide [8]: does not bind monovalent Aβ1–40 or Aβ1–42 peptide | reduction in Aβ1–40 peptide level [9, 19]: greater than 50% | Aβ1–40 cerebellum level ([9]; young, cerebellum (Fig 3C)): significantly reduced | reduction in Aβ1–40 peptide level [9, 20]: greater than 50% | Aβ1–40 brain level, significance of reduction [9, 21]: significant reduction in both soluble and insoluble Aβ1–40 and Aβ1–42 | reduction in Aβ1–42 peptide level [10, 19]: greater than 50% | reduction in Aβ1–42 peptide level ([10]; old, insoluble fraction, cortex (Fig 3D)): 65–75% | reduction in Aβ1–42 peptide level ([10]; old, insoluble fraction, hippocampus (Fig 3E)): 65–75% | reduction in Aβ1–42 peptide level [10, 20]: greater than 50% | Aβ1–42 brain level, significance of reduction [10, 21]: significant reduction in both soluble and insoluble Aβ1–40 and Aβ1–42 | inhibition of amyloid aggregation [11]: over 60% | reduction of CD68 immunostaining ([2]; cortex, with adjuvant): ≥ 50% | reduction of CD68 immunostaining ([2]; hippocampus, with adjuvant): ≥ 50% | GFAP staining signal [2]: no significant changes | Iba1 staining signal [2]: no significant changes | CD3, CD4, CD8, B220 brain parenchymal staining ([2]; with adjuvant, not shown): no evidence for brain parenchymal staining | Aβ1–40/42 immunostaining signal, % of control ([3]; cortex): 25±6% | Aβ1–40/42 immunostaining signal, % of control ([3]; hippocampus): 14±3% | Aβ1–40/42 staining signal ([3]; old, with adjuvant (S2C)): also reduced in old mice | binding to amyloid plaques in AD brain [12]: most efficacious in binding amyloid plaques in AD brain | precipitation of low MW Aβ amyloid from APPswe cells [13]: tetramer Aβ amyloid precipitated from APPswe-transfected cells | escape latency ([14]; old (12 to 18 mo), with adjuvant (Fig 4D)): no improvement | probe test ([14]; old (12 to 18 mo), with adjuvant (Fig 4E)): no improvement | probe test, time in platform quadrant ([14]; young (5 to 12 mo), with adjuvant (Fig 4B)): improved significantly compared to controls, spending almost the same amount of time in the appropriate quadrant as WT animals | SDPM1-specific antibody titer (SDPM1 minus SDPM2 titer) ([4]; old (12 to 18 months), with adjuvant): 29 ± 6 µg/mL | predominant antibody subtype ([4]; with adjuvant, young and old (Fig 2B)): IgG1 | antibody titers to SDPM1 and SDPM2 ([4]; without adjuvant): 2 to 15 µg/mL | antibody titers to SDPM1 and SDPM2 vs without adjuvant ([4]; young, with adjuvant (S2A)): increased titers to SDPM1 and SDPM2 | SDPM1 titers relative to SDPM2 titers ([4]; young, without adjuvant (S2A)): increased SDPM1 titers relative to SDPM2 | SDPM1-specific antibody titer (SDPM1 minus SDPM2 titer) ([4]; young, without adjuvant): 5 ± 1 µg/mL | Aβ amyloid (Aβ1–40/42) antibody titer ([15]; old, with adjuvant, Mock 11±6µg/mL, did not reach statistical significance (Fig 2C)): 23 ± 7 µg/mL | Aβ amyloid antibody titer ([15]; with adjuvant, Mock 5±2µg/mL): 21 ± 7 µg/mL | Aβ amyloid antibody titer ([15]; without adjuvant, Mock 1±1 µg/mL): 5 ± 1 µg/mL | binding to monovalent Aβ1–40 peptide [16]: does not bind monovalent Aβ1–40 or Aβ1–42 peptide | Thioflavin S staining of fibrillar amyloid (images) ([17]; hippocampus and cortex (Fig 2D, S3–4), similar with Congo Red (not shown)): dramatically reduced | amyloid plaque burden, plaque number, plaque area, Thioflavin S staining ([17]; old, s.c. once a month with adjuvant, 12 to 18 months (Fig 2E–G, S2B)): highly significant reductions in amyloid plaque burden, plaque number, plaque area, and Thioflavin S staining | high and low MW Aβ amyloid species [18]: large reductions in both high and low MW Aβ amyloid species
